High-throughput results (PubChem)
Shown are actives, neighbours in structure and some others; about 2.9% of the full set was active somewhere.
Apaf1 inhib: blocks human Apaf-1 apoptosome activity; O14727; 330,000 compounds, 0.71% hits; reconstituted apoptosome caspase-3 activity, DEVD-Rh110 fluorescence; inhibition, % at 20 µM; active = inhibition of at least 40% at 20 µM;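 note: plate controls were DMSO wells for no effect and DEVD-CHO caspase inhibitor wells for full effect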
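Assay system: Apoptosome proteins | Medium: pH 7.5 Hepes buffer with CHAPS, BSA, DTT | Also added: Cytochrome c and DEVD-Rh110 substrate | Times: 30 min plus 50 min, RT | Detection: Rhodamine 110 fluorescence at Ex 480/Em 540 nm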
SENP8 block-1: SENP8 (human) protease inhibition. inhibition, % at 20 µM. Q96LD8. recombinant SENP8, Nedd8 substrate fluorescence. 360,000 compounds, 0.64% hits; in the data active = inhibition mostly above about 40%, no sharp cut-off; inactive = mostly below about 27%
SENP7 block: inhibitors of human SENP7 protease | 330,000 compounds, 1.5% hits | AID 434973 | recombinant SENP7, Z-RLRGG-aminoluciferin luminescence, 40 min | Q9BQF6 | inhibition, % at 5 µM;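 active = inhibition above about 50% at the single test dose, limit read from the data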;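 note: plate controls were DMSO with enzyme for no effect and no enzyme buffer wells for full effect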
SENP6 block: SENP6 protease inhibition. Q9GZR1. Recombinant SENP6 catalytic domain, aminoluciferin luminescence. inhibition, % at 10 µM. 330,000 compounds, 1.8% hits. AID 2599;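 active = inhibition above about 50% at the single tested dose, limit read from the data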;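 note: plate controls were DMSO wells with enzyme for no effect and DMSO wells lacking enzyme for full effect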
Target sequence (Q9GZR1 628-1112 limits assumed): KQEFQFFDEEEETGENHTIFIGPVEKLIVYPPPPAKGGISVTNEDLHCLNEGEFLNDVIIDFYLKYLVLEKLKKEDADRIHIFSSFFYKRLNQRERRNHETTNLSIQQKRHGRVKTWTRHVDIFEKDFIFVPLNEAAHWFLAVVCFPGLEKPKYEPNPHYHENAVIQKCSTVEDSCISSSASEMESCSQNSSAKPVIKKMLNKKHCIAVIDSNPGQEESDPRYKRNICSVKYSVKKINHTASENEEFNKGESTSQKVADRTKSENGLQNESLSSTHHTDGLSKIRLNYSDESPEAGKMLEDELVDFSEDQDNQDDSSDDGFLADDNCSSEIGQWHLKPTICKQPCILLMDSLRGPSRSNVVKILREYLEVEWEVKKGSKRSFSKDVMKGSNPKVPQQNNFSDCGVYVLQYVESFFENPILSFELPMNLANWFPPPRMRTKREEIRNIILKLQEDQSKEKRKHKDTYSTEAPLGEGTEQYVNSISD
SENP1 inh: SENP1 (human) catalytic domain inhibition; Q9P0U3; recombinant SENP1 catalytic domain, CyPet-SUMO1-YPet FRET cleavage; inhibition, % at 10 µM; 360,000 compounds, 0.21% hits;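 active = inhibition at least 30% at 10 µM, raw YFP signal under a set limit, fluorescence ratio 0.5 to 1.5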;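 note: 0% = enzyme with DMSO and 100% = no enzyme wells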
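Controls: no-enzyme wells low, DMSO-plus-enzyme wells high control. Test system: human recombinant His6-tagged SENP1 catalytic domain enzyme. Reagent: SFCypet-SUMO1-SFYpet FRET protein substrate, 25 nM final. Doses: one dose per compound, 10 µM, 0.5% DMSO. Detection: FRET, CFP and YFP emission. Timing: 50 min reaction at room temperature.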
SENP8 block-2: SENP8 protease inhibition | purified SENP8, Z-RLRGG-aminoluciferin cleavage, luminescence | inhibition, % at 10 µM | 330,000 compounds, 1.2% hits; in the data active = inhibition above about 50%
SENP8 conf: confirmation of human SENP8 protease inhibitors. inhibition, % at 12.5 µM. shares compounds with SENP7 block. Recombinant SENP8, Z-RLRGG-aminoluciferin luminescence, 60 min. 6,200 compounds, 40% hits. AID 488912;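 active = mean inhibition across replicates above about 50%, limit read from the data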
SENP6 conf: human SENP6 inhibition, confirmed | shares compounds with SENP7 block | recombinant SENP6, Z-RLRGG-aminoluciferin luminescence | inhibition, % at 12.5 µM | 6,200 compounds, 58% hits | AID 488915
SENP7 conf: human SENP7 inhibition, confirmed | AID 488917 | recombinant SENP7, Z-RLRGG-aminoluciferin luminescence, 40 min | shares compounds with SENP7 block | inhibition, % at 12.5 µM | 6,200 compounds, 69% hits
Casp3 SENP sel: selectivity test for SENP inhibitors: human caspase-3 inhibition; shares compounds with SENP7 block; purified caspase-3, Z-DEVD-aminoluciferin luminescence, 60 min; inhibition, % at 12.5 µM; 6,200 compounds, 60% hits;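 active = mean inhibition above about 50%, limit read from the data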;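 note: plate controls were enzyme with DMSO for no effect and wells without caspase-3 for full effect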
Target sequence (P42574 28-227 limits assumed): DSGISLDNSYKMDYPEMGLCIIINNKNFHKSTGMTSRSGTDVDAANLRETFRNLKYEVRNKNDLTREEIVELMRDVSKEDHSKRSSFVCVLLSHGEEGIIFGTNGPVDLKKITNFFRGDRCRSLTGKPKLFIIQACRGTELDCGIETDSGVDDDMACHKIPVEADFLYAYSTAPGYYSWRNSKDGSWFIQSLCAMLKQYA
Luc interf: interferes with luciferase luminescence in SENP counter-screen; shares compounds with SENP7 block; Pre-incubated SENP8/Z-RLRGG-aminoluciferin, luciferase luminescence interference; inhibition, % at 12.5 µM; 6,200 compounds, 39% hits; AID 488919;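 active = mean inhibition above about 50% when retested at one dose, limit read from the data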;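 note: plate controls were DMSO wells with completed reaction for no effect and substrate without enzyme for full effect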
* marks the source's active call; other numbers are inactive results; i = inactive; nt = no result shown.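 Rule for the calls, unless noted: active = mean inhibition above about 50% in the one-dose retest (limit read from the data); inactive = the rest.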

SMILES | Apaf1 inhib | SENP8 block-1 | SENP7 block | SENP6 block | SENP1 inh | SENP8 block-2 | SENP8 conf | SENP6 conf | SENP7 conf | Casp3 SENP sel | Luc interf
O=C(Nc1ccccc1)c1ccc2c(c1)OCCO2 | -4 | 29 | 85* | 93* | -1 | 77* | -23 | 77* | 97* | 92* | 84*
Cc1cccc(/C(N)=N/OC(=O)CCCc2ccccc2)c1 | 14 | 8 | 0 | 60* | -1 | 40 | 50 | 52* | 85* | 68* | 21
Cc1nc(CS(=O)(=O)c2ccccn2)sc1C(=O)NNC(=O)c1ccc(Cl)cc1 | 2 | 17 | 3 | 18 | 2 | 4 | nt | nt | nt | nt | nt
C[C@H](CO)N1C[C@H](C)[C@H](CN(C)S(=O)(=O)c2cccc(C#N)c2)OCc2cnnn2CCCC1=O | nt | -2 | nt | nt | 0 | nt | nt | nt | nt | nt | nt
Fc1cccc(NC(=S)Nc2cccc3ccccc23)c1 | 29 | -393 | 29 | 57* | -7 | 28 | -22 | -16 | -9 | -11 | -5
COc1ccc(/C=N/Nc2nc(-c3cccnc3)nc3ccccc23)cc1OC | 15 | -414 | -13 | 2 | -114 | -11 | nt | nt | nt | nt | nt
COc1ccc(NC(=O)N(C)C[C@@H]2OCc3cn(nn3)CCCC(=O)N([C@@H](C)CO)C[C@H]2C)cc1 | nt | -17 | nt | nt | 0 | nt | nt | nt | nt | nt | nt
COc1cccc2sc(Nc3nc(-c4ccccn4)cs3)nc12 | 29 | -84 | 45 | 65* | -15 | 42 | -7 | 56* | 85* | 28 | 12
Cc1cc(C(=O)COC(=O)c2cccnc2Cl)c(C)n1CC1CCCO1 (centres undefined) | 6 | 9 | 93* | 90* | 1 | 90* | 95* | 96* | 101* | 98* | 80*
Clc1ccc(Sc2cnc3ccccc3n2)cc1 | 8 | -4 | -7 | -5 | -4 | -22 | nt | nt | nt | nt | nt
CC(=O)n1c2ccccc2c2nc3ccccc3nc21 | 2 | -429 | -12 | -6 | -1 | -8 | nt | nt | nt | nt | nt
O=c1c2ccccc2nc(-c2ccc(Br)cc2)n1Cc1ccccc1 | 6 | -2 | 8 | 1 | 1 | -8 | nt | nt | nt | nt | nt
O=C(N/N=C/c1ccc(Sc2ccccn2)o1)c1cc2ccccc2cc1O | 15 | -61 | 64* | 94* | 13 | 93* | 90* | 97* | 101* | 92* | 76*
O=C1C(=O)c2ccccc2C(O)=C1CCCCl | 83* | 21 | 8 | 55* | 3 | 26 | 53* | 66* | 13 | 8 | 1
c1ccc(-c2ccc(CNC3CC3)cc2)cc1 | nt | 16 | nt | nt | 0 | nt | nt | nt | nt | nt | nt
Clc1nc2c(ccc3ccccc32)[nH]1 | -17 | 18 | 0 | -14 | 2 | -5 | nt | nt | nt | nt | nt
CCOC(=O)c1sc(NC(=O)c2ccc3nc[nH]c3c2)nc1C | 1 | -84 | 75* | 81* | -63 | 73* | 12 | 72* | 36 | 26 | 5
Cc1cc(NC(=O)c2ccoc2C)ccc1Br | -1 | 4 | 97* | 100* | -2 | 97* | 98* | 99* | 102* | 95* | 96*
Cc1c(C)c2ccc(OCC(=O)Nc3ccccn3)c(C)c2oc1=O | 4 | -260 | 100* | 98* | 0 | 92* | 59* | 88* | 39 | 93* | 20
CCCCSc1nc2c(cnn2-c2ccccc2)c(=O)n1N | -11 | 16 | 68* | 82* | 2 | 44 | 69* | 67* | 88* | 63* | 48
COc1cccc(CSCC(=O)NCCc2ccccc2)c1OC | 0 | 22 | -5 | 3 | -11 | 0 | nt | nt | nt | nt | nt
COc1ccc(/C=C2/SC(=S)N(CCC(=O)O)C2=O)cc1 | -10 | 13 | 85* | 98* | -32 | 98* | 98* | 100* | 104* | 65* | 81*
COC(=O)c1ccc(C2SCC(=O)N2Cc2ccccc2)cc1 (centres undefined) | 0 | 25 | 0 | -6 | 2 | -2 | nt | nt | nt | nt | nt
Nc1ccc(-c2nc3cc(N)ccc3s2)cc1 | -20 | -429 | 90* | 75* | -32 | 84* | 93* | 93* | 100* | 90* | 90*
Cc1cccc(-c2nnc(-c3ccc4ccccc4c3)o2)c1 | nt | -302 | nt | nt | 2 | nt | nt | nt | nt | nt | nt
SMILES | Apaf1 inhib | SENP8 block-1 | SENP7 block | SENP6 block | SENP1 inh | SENP8 block-2 | SENP8 conf | SENP6 conf | SENP7 conf | Casp3 SENP sel | Luc interf
CC1(C(=O)Nc2cccc(NS(C)(=O)=O)c2)CCN1CCc1ccccc1 (centres undefined) | nt | 22 | nt | nt | 0 | nt | nt | nt | nt | nt | nt
CCOC(=O)/C(=N\Nc1ncnc2ccccc12)c1ccc(C)cc1 | 22 | 30 | 25 | 61* | 0 | 62* | -24 | 56* | 78* | 6 | 20
NNc1nc(-c2ccccc2)nc2sc3c(c12)CCCC3 | 15 | -150 | 80* | 79* | -3 | 66* | -7 | 12 | 20 | 16 | 16
O=C(Cc1ccccc1F)Nc1ccc(SC(F)F)cc1 | -10 | 19 | 43 | 61* | 1 | 26 | 5 | 2 | 53* | 18 | 28
CN(C)S(=O)(=O)NCC1CCCN(Cc2cc3ccccc3s2)C1 (centres undefined) | nt | 2 | nt | nt | 1 | nt | nt | nt | nt | nt | nt
COc1ccc(/C=N/NC(=O)c2ccoc2C)cc1OC | 5 | 21 | 47 | 56* | 1 | 6 | 31 | 28 | 70* | 80* | 52*
COc1ccc2c(c1O)-c1ccccc1CCN(C)C2 | 9 | 32 | 6 | -11 | -1 | -10 | nt | nt | nt | nt | nt
CN=c1scc(C)n1/N=C/c1ccc(O)cc1O | 6 | -33 | 78* | 78* | -3 | 76* | 90* | 88* | 99* | 88* | 86*
c1ccc(-c2nc3cc4ccccc4cc3[nH]2)nc1 | 12 | -319 | 100* | 99* | -4 | 94* | 96* | 97* | 100* | 96* | 94*
CCc1nnc(NC(=O)CN2CCOCC2)s1 | -3 | 4 | 99* | -15 | 0 | -7 | 11 | 6 | 5 | 1 | 4
CCOC(=O)c1c(N)sc(C(=O)Nc2ccc3c(c2)OCO3)c1C | 3 | 1 | 98* | 97* | -5 | 92* | 10 | 98* | 103* | 96* | 96*
C[C@H](CO)N1C[C@H](C)[C@@H](CN(C)C(=O)c2ccccn2)Oc2cc(Br)ccc2S1(=O)=O | nt | 1 | nt | nt | -1 | nt | nt | nt | nt | nt | nt
